Test results: ChEMBL document CHEMBL1150351, “Design, synthesis, and biological evaluation of new-generation taxoids” (J Med Chem, 2008)
Activity calls are given as the source filed them. The calls are words filed in the database; no cut-off is given here.

What was measured:
MCF7 [1] = experiment: Cytotoxicity against Pgp deficient human MCF7 cells after 72 hrs by sulforhodamine B test; format: functional, cell-based; conditions: MCF7, 72 h
MCF7 [2] = experiment: Resistance index, Ratio of IC50 for multidrug resistant Pgp expressing human NCI/ADR cells to IC50 for Pgp deficient human MCF7 cells; format: functional; design: reference not given here
[3] = Cytotoxicity against multidrug resistant Pgp expressing human NCI/ADR cells after 72 hrs by sulforhodamine B test; format: functional, cell-based; conditions: NCI/ADR-RES
[4] = Cytotoxicity against Pgp deficient human LCC6 cells after 72 hrs by sulforhodamine B test; format: functional, cell-based; conditions: C6, 72 h
Bos taurus [5] = species: Bos taurus; experiment: Induction of calf brain tubulin polymerization at 10 uM in absence of GTP by spectrophotometric assay
C6 = experiment: Resistance index, Ratio of IC50 for multidrug resistant Pgp expressing human LCC6 cells to IC50 for Pgp deficient human LCC6 cells; format: functional; design: reference not given here
Bos taurus [6] = species: Bos taurus; experiment: Induction of calf brain tubulin polymerization at 10 uM by spectrophotometric assay
Outline: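 Calf brain microtubule protein diluted to 1 mg/mL in MES buffer with 3 M glycerol; taxoid at 10 µM. Assembly followed at 37 °C as turbidity change at 350 nm. 6 mM CaCl2 added after 50 min to follow depolymerization. Tubulin is 85% of the protein. Runs used either centrifuged tubulin or tubulin used as stored, with 1 mM GTP in some runs.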

[7] = Cytotoxicity against multidrug resistant Pgp expressing human LCC6 cells after 72 hrs by sulforhodamine B test; format: functional, cell-based; conditions: LCC-6, 72 h
DLD-1 [8] = experiment: Antitumor activity against Pgp expressing multidrug resistant human DLD1 cells xenografted SCID mouse assessed as tumor growth delay at 10 mg/kg, iv administered for 3 days; format: functional
Outline: (§1)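 Female SCID mice (6-8 weeks), 5 per treated group, 10 untreated controls, bearing DLD-1 (Pgp+) human colon xenografts. Dosing was iv by tail vein from day 5 after implant, ×3. Stock was 30 mg/mL in Tween-80/ethanol 1:1, diluted in 0.9% saline. Caliper volume V=0.4·l·w² every 3-4 days. Growth delay was time to 600 mm3, interpolated from log(volume) vs time. Cox-Mantel test was used versus control. Cure meant no palpable tumor on day 167.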

BXPC-3 = experiment: Cytotoxicity against multidrug resistant human BxPC3 cells after 72 hrs by MTT assay; format: functional, cell-based; conditions: BXPC-3, 72 h
Outline: (§2)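 Pancreatic lines were cultured per ATCC, seeded at 2.5 × 10^4 cells/well and allowed to adhere overnight. The medium was replaced with drug diluted from a 10 mM DMSO stock, or vehicle, for 72 h, in triplicate, with at least three independent trials. MTT at 0.5 mg/mL was added for 3 h, formazan was dissolved in acidified isopropanol, and A570 was read. IC50 came from sigmoid-Emax nonlinear regression.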

Bos taurus [9] = species: Bos taurus; experiment: Induction of calf brain tubulin polymerization at 10 uM after 12 mins in presence of GTP by spectrophotometric assay
Outline: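 Calf brain microtubule protein, 1 mg/mL in MES buffer with 3 M glycerol, was assembled at 37 °C with 1 mM GTP and 10 µM drug. Turbidity was followed at 350 nm. Tubulin stored in liquid nitrogen was centrifuged just before use and adjusted to 1 mg/mL. CaCl2 (6 mM) was added at 50 min to follow depolymerization.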

CFPAC-1 [10] = experiment: Cytotoxicity against multidrug resistant human CFPAC1 cells after 72 hrs by MTT assay; format: functional, cell-based; conditions: CFPAC-1, 72 h; outline: as §2
DLD-1 [11] = experiment: Antitumor activity against Pgp expressing multidrug resistant human DLD1 cells xenografted SCID mouse assessed as tumor growth at 20 mg/kg, iv administered for 3 days after 167 days; format: functional, organism-based; design: dose 20 mg/kg; outline: as §1
DLD-1 [12] = experiment: Antitumor activity against Pgp expressing multidrug resistant human DLD1 cells xenografted SCID mouse assessed as tumor growth delay at 20 mg/kg, iv administered for 3 days; format: functional; outline: as §1
DLD-1 [13] = experiment: Antitumor activity against Pgp expressing multidrug resistant human DLD1 cells xenografted SCID mouse assessed as tumor growth at 10 mg/kg, iv administered for 3 days after 167 days; format: functional, organism-based; design: dose 10 mg/kg; outline: as §1
MIA PaCa-2 = experiment: Cytotoxicity against multidrug resistant human MIAPaCa2 cells after 72 hrs by MTT assay; format: functional, cell-based; conditions: MIA PaCa-2, 72 h; outline: as §2
[14] = Cytotoxicity against human primary pancreatic ductal cells after 72 hrs by MTT assay; format: cell-based
PANC-1 = experiment: Cytotoxicity against multidrug resistant human PANC1 cells after 72 hrs by MTT assay; format: functional, cell-based; conditions: PANC-1, 72 h; outline: as §2
DLD-1 [15] = experiment: Antitumor activity against Pgp expressing multidrug resistant human DLD1 cells xenografted SCID mouse assessed as tumor growth delay at 40 mg/kg, iv administered for 3 days; format: functional; outline: as §1
[16] = Cytotoxicity against paclitaxel resistant human 1A9PTX10 cells expressing class 1 beta-tubulin mutant after 72 hrs; format: functional, cell-based; conditions: 1A9/ptx-10, 72 h
A2780 = experiment: Cytotoxicity against human A2780 cells after 72 hrs; format: functional, cell-based; conditions: A2780, 72 h
[17] = Cytotoxicity against paclitaxel resistant human 1A9PTX22 cells expressing class 1 beta-tubulin mutant after 72 hrs; format: functional, cell-based; conditions: 1A9/ptx-22, 72 h
CFPAC-1 [18] = experiment: Antitumor activity against mdr1 expressing multidrug resistant human CFPAC1 cells xenografted Swiss mouse assessed as reduction in tumor volume at 20 mg/kg, iv administered for 3 days after 8 weeks; format: functional, organism-based; design: dose 20 mg/kg
Outline: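 CFPAC-1 (mdr1-high) pancreatic cells, 1 × 10^6 in 200 µL PBS, were injected into both flanks. Treatment began on day 19 at about 100 mm3. Dosing was iv by tail vein on days 19, 22 and 25 at 20 mg/kg each (60 mg/kg total). Stock was 30 mg/mL in Tween-80/ethanol 1:1, diluted in PBS to 0.2 mL. Caliper volume was V=0.4·l·w².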

Mus musculus = experiment: Toxicity in Pgp expressing multidrug resistant human DLD1 cells xenografted SCID mouse at 20 mg/kg, iv administered for 3 days; format: organism-based, DLD-1; design: dose 20 mg/kg, route intravenous; conditions: in vivo, 72 h
Outline: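 Female SCID mice with DLD-1 (Pgp+) colon xenografts, 5 per group. Dosing was iv by tail vein, 20 mg/kg ×3 from day 5 post-implant, in Tween-80/ethanol diluted with saline. Toxicity was counted as animals that died or lost more than 20% body weight.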

Bos taurus [19] = species: Bos taurus; experiment: Induction of calf brain tubulin polymerization at 10 uM in after 5 mins in absence of GTP by spectrophotometric assay

Q: With COC(=O)O[C@H]1C(=O)[C@@]2(C)[C@H]([C@H](OC(=O)c3cccc(OC)c3)[C@]3(O)C[C@H](OC(=O)[C@H](O)[C@H](C=C(C)C)NC(=O)OC(C)(C)C)C(C)=C1C3(C)C)[C@]1(OC(C)=O)CO[C@@H]1C[C@@H]2O as the molecule, how does the IC50 (MCF7 [1]) read?
A: Its IC50 is 0.4 nM.

Q: What about the “Ratio IC50” value (MCF7 [2]) of the same molecule?
A: Its value is 3.5.

Q: What about the IC50 [3] of the same molecule?
A: Its IC50 is 1.4 nM.

Q: What about the IC50 [4] of the same molecule?
A: Its IC50 is 0.6 nM.

Q: And the Activity (Bos taurus [5])?
A: The Activity was “Active”.

Q: What about the “Ratio IC50” value (C6) of the same molecule?
A: Its value is 2.7.

Q: And the Activity (Bos taurus [6])?
A: The Activity was “Active”.

Q: And the IC50 [7]?
A: The IC50 was 1.6 nM.

Q: With CC(=O)O[C@@]12CO[C@@H]1C[C@H](O)[C@@]1(C)C(=O)[C@H](OC(=O)C3CC3)C3=C(C)[C@@H](OC(=O)[C@H](O)[C@H](C=C(C)C)NC(=O)OC(C)(C)C)C[C@@](O)([C@@H](OC(=O)c4ccccc4)[C@H]21)C3(C)C as the molecule, how does the Activity (DLD-1 [8]) read?
A: The Activity was 37 days.

Q: What about the IC50 (BXPC-3) of the same molecule?
A: Its IC50 is 1.04 nM.

Q: And the Activity (Bos taurus [9])?
A: Its Activity is 90%.

Q: And the IC50 (CFPAC-1 [10])?
A: Its IC50 is 0.83 nM.

Q: And the IC50 [3]?
A: The IC50 was 3.9 nM.

Q: And the Activity (DLD-1 [11])?
A: Its Activity is “Active”.

Q: What about the Activity (DLD-1 [12]) of the same molecule?
A: Its Activity is greater than 150 days.

Q: And the Activity (DLD-1 [13])?
A: Its Activity is “inactive”.

Q: What about the IC50 (MIA PaCa-2) of the same molecule?
A: The IC50 was 0.92 nM.

Q: And the Activity [14]?
A: The Activity was “Non-toxic”.

Q: And the Activity (Bos taurus [5])?
A: The Activity was “Active”.

Q: What about the IC50 (PANC-1) of the same molecule?
A: The IC50 was 3.68 nM.

Q: And the Activity (DLD-1 [15])?
A: Its Activity is greater than 150 days.

Q: And the IC50 [16]?
A: The IC50 was 9 nM.

Q: And the IC50 (A2780)?
A: The IC50 was 0.44 nM.

Q: And the IC50 [17]?
A: The IC50 was 3.94 nM.

Q: And the Activity (CFPAC-1 [18])?
A: Its Activity is “Active”.

Q: Which IC50 [3] does the source give for CC(=O)O[C@H]1C(=O)[C@@]2(C)[C@H]([C@H](OC(=O)c3ccccc3)[C@]3(O)C[C@H](OC(=O)[C@H](O)[C@@H](NC(=O)c4ccccc4)c4ccccc4)C(C)=C1C3(C)C)[C@]1(OC(C)=O)CO[C@@H]1C[C@@H]2O [PACLITAXEL] here?
A: Its IC50 is 300 nM.

Q: And the Activity (DLD-1 [11])?
A: Its Activity is “inactive”.

Q: And the Activity (DLD-1 [12])?
A: The Activity was 8 days.

Q: What about the Activity (Mus musculus) of the same molecule?
A: Its Activity is “Non-toxic”.

Q: And the IC50 [7]?
A: Its IC50 is 346 nM.

Q: And the IC50 [16]?
A: Its IC50 is 533 nM.

Q: And the IC50 (A2780)?
A: The IC50 was 1.38 nM.

Q: What about the IC50 [17] of the same molecule?
A: The IC50 was 161 nM.

Q: Which IC50 (MCF7 [1]) does the source give for CCC(=O)O[C@H]1C(=O)[C@@]2(C)[C@H]([C@H](OC(=O)c3cccc(OC)c3)[C@]3(O)C[C@H](OC(=O)[C@H](O)[C@H](C=C(C)C)NC(=O)OC(C)(C)C)C(C)=C1C3(C)C)[C@]1(OC(C)=O)CO[C@@H]1C[C@@H]2O here?
A: Its IC50 is 0.36 nM.

Q: And the Activity (Bos taurus [19])?
A: The Activity was greater than 90%.

Q: What about the IC50 (BXPC-3) of the same molecule?
A: The IC50 was 3.03 nM.

Q: And the IC50 (CFPAC-1 [10])?
A: Its IC50 is 0.89 nM.

Q: What about the IC50 [3] of the same molecule?
A: The IC50 was 0.33 nM.

Q: What about the IC50 [4] of the same molecule?
A: The IC50 was 1 nM.

Q: What about the IC50 (MIA PaCa-2) of the same molecule?
A: Its IC50 is 0.68 nM.

Q: And the Activity (Bos taurus [5])?
A: Its Activity is “Active”.

Q: And the IC50 (PANC-1)?
A: Its IC50 is 22.6 nM.

Q: What about the IC50 [16] of the same molecule?
A: Its IC50 is 3.65 nM.

Q: And the IC50 (A2780)?
A: Its IC50 is 0.76 nM.

Q: And the IC50 [17]?
A: Its IC50 is 3.88 nM.

Q: With CCC(=O)O[C@H]1C(=O)[C@@]2(C)[C@H]([C@H](OC(=O)c3ccccc3)[C@]3(O)C[C@H](OC(=O)[C@H](O)[C@H](CC(C)C)NC(=O)OC4CCCC4)C(C)=C1C3(C)C)[C@]1(OC(C)=O)CO[C@@H]1C[C@@H]2O as the molecule, how does the IC50 (MCF7 [1]) read?
A: The IC50 was 1.3 nM.

Q: What about the “Ratio IC50” value (MCF7 [2]) of the same molecule?
A: Its value is 6.8.

Q: And the IC50 [3]?
A: The IC50 was 8.8 nM.

Q: And the IC50 [4]?
A: The IC50 was 2.6 nM.

Q: And the “Ratio IC50” value (C6)?
A: Its value is 5.4.

Q: And the IC50 [7]?
A: The IC50 was 14 nM.

Q: With COc1ccc(CC(=O)O[C@H]2C(=O)[C@@]3(C)[C@H]([C@H](OC(=O)c4cccc(OC)c4)[C@]4(O)C[C@H](OC(=O)[C@H](O)[C@H](C=C(C)C)NC(=O)OC(C)(C)C)C(C)=C2C4(C)C)[C@]2(OC(C)=O)CO[C@@H]2C[C@@H]3O)cc1 as the molecule, how does the IC50 (MCF7 [1]) read?
A: Its IC50 is 0.6 nM.

Q: What about the “Ratio IC50” value (MCF7 [2]) of the same molecule?
A: The value was 3.

Q: And the IC50 [3]?
A: The IC50 was 1.8 nM.

Q: And the IC50 [4]?
A: The IC50 was 0.4 nM.

Q: What about the “Ratio IC50” value (C6) of the same molecule?
A: Its value is 1.

Q: What about the IC50 [7] of the same molecule?
A: The IC50 was 0.4 nM.
